Assay [1] has as its target T1, Adrenergic receptor alpha-1 (Rattus norvegicus, UniProt P15823+P23944+P43140).
T1 sequence (P15823 whole entry): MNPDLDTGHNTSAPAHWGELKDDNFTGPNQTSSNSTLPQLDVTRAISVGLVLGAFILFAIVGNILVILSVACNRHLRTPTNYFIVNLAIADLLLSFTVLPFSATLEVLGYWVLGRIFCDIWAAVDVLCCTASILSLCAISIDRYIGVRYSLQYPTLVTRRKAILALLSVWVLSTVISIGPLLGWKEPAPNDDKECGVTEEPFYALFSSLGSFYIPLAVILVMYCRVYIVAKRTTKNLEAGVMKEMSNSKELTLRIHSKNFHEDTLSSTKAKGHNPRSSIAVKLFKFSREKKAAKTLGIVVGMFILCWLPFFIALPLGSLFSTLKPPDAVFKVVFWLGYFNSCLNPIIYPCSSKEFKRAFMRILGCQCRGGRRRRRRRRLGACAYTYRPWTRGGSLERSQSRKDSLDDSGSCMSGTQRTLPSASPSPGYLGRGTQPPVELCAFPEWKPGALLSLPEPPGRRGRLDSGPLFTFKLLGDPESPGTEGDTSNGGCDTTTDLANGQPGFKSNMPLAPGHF
T1 sequence (P23944 whole entry): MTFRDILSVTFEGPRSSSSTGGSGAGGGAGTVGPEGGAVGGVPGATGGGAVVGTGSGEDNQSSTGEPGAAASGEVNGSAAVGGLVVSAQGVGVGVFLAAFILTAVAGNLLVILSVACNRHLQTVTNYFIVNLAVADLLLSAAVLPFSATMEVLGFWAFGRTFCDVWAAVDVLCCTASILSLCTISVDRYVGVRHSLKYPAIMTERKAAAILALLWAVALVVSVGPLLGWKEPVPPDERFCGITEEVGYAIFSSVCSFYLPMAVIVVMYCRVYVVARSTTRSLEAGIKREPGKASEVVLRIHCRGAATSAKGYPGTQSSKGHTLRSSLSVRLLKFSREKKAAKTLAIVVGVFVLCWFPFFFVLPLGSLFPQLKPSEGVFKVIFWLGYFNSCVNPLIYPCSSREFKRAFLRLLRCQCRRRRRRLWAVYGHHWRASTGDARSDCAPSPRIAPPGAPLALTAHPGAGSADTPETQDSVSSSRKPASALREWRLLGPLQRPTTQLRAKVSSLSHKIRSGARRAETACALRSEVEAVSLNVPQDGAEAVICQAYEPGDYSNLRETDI
T1 sequence (P43140 whole entry): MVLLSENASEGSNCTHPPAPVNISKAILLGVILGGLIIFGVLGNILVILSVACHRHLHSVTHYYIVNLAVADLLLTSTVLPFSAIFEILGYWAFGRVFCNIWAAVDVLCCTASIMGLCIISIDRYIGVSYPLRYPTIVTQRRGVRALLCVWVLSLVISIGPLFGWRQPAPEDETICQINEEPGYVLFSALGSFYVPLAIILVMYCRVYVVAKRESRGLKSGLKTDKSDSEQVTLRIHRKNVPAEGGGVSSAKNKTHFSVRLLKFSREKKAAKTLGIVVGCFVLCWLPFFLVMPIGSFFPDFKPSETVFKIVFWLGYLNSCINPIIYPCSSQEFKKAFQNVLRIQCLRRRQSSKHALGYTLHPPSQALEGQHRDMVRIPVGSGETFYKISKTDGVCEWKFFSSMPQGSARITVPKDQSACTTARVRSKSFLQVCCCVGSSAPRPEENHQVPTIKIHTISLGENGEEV
Kind of assay: In vitro binding affinity towards alpha-1 adrenergic receptor by the displacement of [3H]prazosin radioligand in rat cortical homogenates. A digest of the protocol: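 Rat cortical homogenates labelled with [3H]prazosin (0.2 nM), incubated 30 min at 25 °C. Stopped with cold 50 mM Tris pH 7.4, then rapid filtration. Triplicate, at least eight concentrations. Nonlinear regression gave IC50, converted to apparent Ki by Cheng-Prusoff. Means of at least two experiments ± SEM; values without SEM are single determinations.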

Assay [2] has as its target T2, D(2) dopamine receptor (Rattus norvegicus, UniProt P61169). Kind of assay: In vitro low binding affinity towards Dopamine receptor D2 by the displacement of [3H]spiperone radioligand in rat striatal membranes. Format: cell membranes, Membrane. Background: Loss of bound radioactivity is the signal in a displacement assay; it reports binding, not function.
In assay [3] the target is T2, D(2) dopamine receptor. Kind of assay: In vitro high binding affinity towards Dopamine receptor D2 by the displacement of [3H]quinpirole radioligand in rat striatal membranes. Format: cell membranes, Membrane.
Assay [4] has as its target D(2) dopamine receptor (Rattus norvegicus) (UniProt P61169). Description: Ratio of Dopamine D2 receptor (low)and Dopamine D2 receptor (high). An outline of the steps:
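Ratio Ki(low)/Ki(high). Ki(low) comes from displacement of 1 nM [3H]spiperone in striatal membranes with 1 mM GppNHp and NaCl, 37 °C for 5 min. […] Both Ki values derived by Cheng-Prusoff from nine concentrations in triplicate; the ratio serves as an estimate of intrinsic activity.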

For assay [5], the target named is T3, 5-hydroxytryptamine receptor 1A (Rattus norvegicus, UniProt P19327).
T3 sequence (P19327 whole entry): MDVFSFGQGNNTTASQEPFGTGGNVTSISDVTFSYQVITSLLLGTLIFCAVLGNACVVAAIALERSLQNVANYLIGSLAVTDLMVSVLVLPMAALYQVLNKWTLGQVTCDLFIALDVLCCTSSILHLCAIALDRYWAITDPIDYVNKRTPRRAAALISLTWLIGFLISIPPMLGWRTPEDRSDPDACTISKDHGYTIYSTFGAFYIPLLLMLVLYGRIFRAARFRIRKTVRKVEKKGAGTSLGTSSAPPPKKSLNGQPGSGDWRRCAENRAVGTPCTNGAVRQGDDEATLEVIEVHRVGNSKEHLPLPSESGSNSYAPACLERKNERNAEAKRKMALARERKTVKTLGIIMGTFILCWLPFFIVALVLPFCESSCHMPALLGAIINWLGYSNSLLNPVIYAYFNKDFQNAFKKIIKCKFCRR
Kind of assay: In vitro binding affinity towards 5-hydroxytryptamine 1A receptor by the displacement of [3H]8-OH-DPAT radioligand in rat hippocampal homogenates. Format: tissue-based, Hippocampus.

SMILES strings stand for the structures. pKi: −log10 of the molar value.

T2 sequence (P61169 whole entry): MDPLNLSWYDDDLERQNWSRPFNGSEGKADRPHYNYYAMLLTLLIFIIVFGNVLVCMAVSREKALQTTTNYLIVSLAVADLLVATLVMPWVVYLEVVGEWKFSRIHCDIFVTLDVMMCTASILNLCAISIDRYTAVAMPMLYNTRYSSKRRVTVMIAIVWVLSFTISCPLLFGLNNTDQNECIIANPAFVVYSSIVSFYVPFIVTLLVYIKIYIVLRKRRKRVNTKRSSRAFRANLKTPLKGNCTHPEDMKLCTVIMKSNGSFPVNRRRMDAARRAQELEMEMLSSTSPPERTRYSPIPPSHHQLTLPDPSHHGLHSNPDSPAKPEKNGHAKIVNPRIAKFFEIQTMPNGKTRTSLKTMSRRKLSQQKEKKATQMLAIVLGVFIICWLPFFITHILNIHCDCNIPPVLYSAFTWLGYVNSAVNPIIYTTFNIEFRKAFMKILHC
Chain of D(2) dopamine receptor (Rattus norvegicus) (P61169 whole entry): as above

Usually Ki stands for a measure of affinity in units of concentration, obtained from inhibition or displacement. As a reminder, the pKi is the Ki on a negative log10 scale, so that one unit is a factor of ten. The compound `O=C1Cc2c(OCCN3Cc4ccccc4C3)ccc(F)c2N1` had a Ki in assay [1] of 268 nM. Also, the values for the pKi in assay [2], in assay [3] and in assay [5] were 7.80, 8.68 and 7.89, respectively. Also, the Ratio in assay [4] turned out to be 7.
As to `Oc1cccc(OCCNCc2ccccc2)c1`, the Ki in assay [1] was determined as 5291 nM. In addition, the results for the pKi in assay [2] and in assay [5] were 6.94 and 5.75, respectively. Also, in assay [4], the Ratio is 32.
Regarding `Clc1ccc(OCCNCc2ccccc2)c2c(Cl)c[nH]c12`, the Ki in assay [1] came to 66 nM. The figures for the pKi in assay [2], in assay [3] and in assay [5] were 7.70, 8.15 and 6.66, respectively. For the same compound, the Ratio in assay [4] worked out at 3.
Turning to `Fc1ccc(CNCCOc2ccc(Cl)c3[nH]cc(Cl)c23)cc1`, the Ki in assay [1] came out at 229 nM. The values for the pKi in assay [2], in assay [3] and in assay [5] were 7.23, 7.30 and 6.16, respectively. Further, in assay [4], the Ratio is 1.
The like results for `CN(CCCC(=O)c1ccc(F)cc1)CCOc1cccc2c1CC(=O)N2` were, in that order, 9.5 nM, 7.62, 8.51, 6.60 and 8.
As to `O=C1Cc2c(OCCNCCCc3c[nH]c4ccccc34)ccc(F)c2N1`, in assay [1], the Ki is recorded as 26 nM. In addition, the pKi in assay [2] is 8.52; in assay [3], 9.82; in assay [5], 7.92. Moreover, the Ratio in assay [4] stood at 20.
Take `CCCCNCCOc1ccc(Cl)c2c1CC(=O)N2`: the Ki in assay [1] was found to be 11 nM. Further, the pKi in assay [2] was 7.84; in assay [3], 9.08. Besides, in assay [4], the Ratio worked out at 17.
On to `O=C1Cc2c(OCCN3CCc4ccccc4C3)ccc(Cl)c2N1`, for which the Ki in assay [1] worked out at 143 nM. Also, the pKi in assay [2] is 8.37; in assay [3], 9.26; in assay [5], 7.77. Besides, the Ratio in assay [4] was found to be 8.
On to `Clc1ccc(OCCNCc2cccs2)c2c(Cl)c[nH]c12`, for which the values for the pKi in assay [2] and in assay [3] were 7.42 and 7.91, respectively. Moreover, the Ratio in assay [4] amounted to 3.
In the case of `c1ccc(CCCCNCCOc2cccc3[nH]ccc23)cc1`, the Ki in assay [1] is on record as 11.5 nM. In addition, the values for the pKi in assay [2], in assay [3] and in assay [5] were 7.84, 8.28 and 9.40, respectively. Besides, in assay [4], the Ratio came out at 3.
The like results for `O=C1Cc2c(cccc2OCCNCCCCc2ccccc2)N1` were, in that order, 13 nM, 8.69, 9.64, 8.72 and 9.
The corresponding values for `O=C1Cc2c(OCCNCc3ccc(-c4ccccc4)cc3)ccc(Cl)c2N1` are 268 nM, 7.33, 7.76, 7.42 and 3.
Take `O=C(c1c[nH]c2c(Cl)ccc(OCCNCc3ccccc3)c12)C(F)(F)F`: the Ki in assay [1] came out at 97.5 nM. In assay [5], this compound showed a pKi of 7.29.
On to `CN(CCOc1ccc(Cl)c2c1CC(=O)N2)Cc1ccccc1`, for which, in assay [1], the Ki was determined as 41 nM. For the same compound, the pKi was 7.63 in assay [2], 8.59 in assay [3] and 8.10 in assay [5]. For the same compound, the Ratio in assay [4] was found to be 9.
The corresponding values for `O=C1Cc2c(OCCNCc3ccccc3)ccc(Cl)c2N1` are 350 nM, 8.55, 9.39, 5.58 and 7.
Consider `O=C1Cc2c(OCCNCc3ccc4ccccc4c3)ccc(F)c2N1`, for which, in assay [1], the Ki is given as 154 nM. Moreover, the pKi was 8.05 in assay [2], 9.20 in assay [3] and 6.92 in assay [5]. The Ratio in assay [4] stood at 14.
Turning to `Clc1ccc(CNCCOc2ccc(Cl)c3[nH]cc(Cl)c23)cc1`, the Ki in assay [1] was 458 nM. Moreover, the pKi is 7.53 in assay [2] and 7.11 in assay [3]. For the same compound, the Ratio in assay [4] is 0.4.
Take `Oc1ccc2c(c1)O[C@@H](CNCc1ccccc1)CN2`: the negative logarithm of the Ki (pKi) in assay [2] was 6.89; in assay [3] it was 8.17.

The values are drawn from ChEMBL document CHEMBL1132231, “New generation dopaminergic agents. 6. Structure-activity relationship studies of a series of 4-(aminoethoxy)indole and 4-(aminoethoxy)indolone derivatives based on the newly discovered 3-hydroxyphenoxyethylamine D2 template” (J Med Chem, 1999).
